Each structure is given as a SMILES string. pKi: −log10 of the molar value. The source made the active and inactive calls.

By inhibition is commonly meant how much of the control response was suppressed. A higher inhibition goes with a strong effect. As usually defined, the pKi is −log10 of the Ki, conventionally taken in molar units.

The species named for one data set is Bos taurus. Put plainly: Displacement of [3H]Ro151788 from GABA(A)/BzR in bovine cerebral cortex membrane at 10 uM. It is filed as cell membranes. An outline of the steps: (§1)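 Bovine cerebral cortex membranes in 50 mM Tris-citrate pH 7.4; [3H]flumazenil displacement. Compounds first tested at a fixed 10 µM; Ki determined only when inhibition exceeded 80%, using at least six concentrations. Five experiments run in triplicate; IC50 obtained by iterative curve fitting and converted to Ki with the Cheng–Prusoff equation.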
On the technique in general: In a radioligand displacement assay an active substance lowers the binding of a labelled ligand.

Data set [1] is described as follows: Displacement of [3H]Ro151788 from GABA(A)/BzR in bovine cerebral cortex membrane. Type of data set: cell membranes, Bos taurus. An outline of the steps: as §1
Data set [2] deals with Mus musculus. In words: Antihyperalgesic activity against streptozotocin-induced hyperalgesia in Swiss albino mouse […] assessed as licking latency time at 30 mg/kg, po after 60 mins by hot plate test (reference value: 9.3 +/- 0.7 secs). It is filed as functional. On the technique in general: In hot-plate and tail-flick tests a longer latency is read as antinociception.
In data set [3] the test system is Mus musculus. Put plainly: Antihyperalgesic activity Swiss albino mouse […] assessed as licking latency time at 30 mg/kg, po after 60 mins by hot plate test (reference value: 16.9 +/- 0.8 secs). It is filed as functional. The method, boiled down: (§2)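 Hot plate at 52.5 ± 0.1 °C in non-diabetic male Swiss mice. Latency to licking of fore or hind paws was timed before dosing and every 15 min up to 60 min after oral dosing. Mice with pretest latencies below 12 s or above 18 s were excluded. Cut-off was 45 s.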

Data set [4] deals with Mus musculus. In words: Antihyperalgesic activity against streptozotocin-induced hyperalgesia in Swiss albino mouse […] assessed as licking latency time at 30 mg/kg, po after 45 mins by hot plate test (reference value: 9.3 +/- 0.7 secs). It is filed as functional.
Data set [5] concerns Mus musculus. Put plainly: Antihyperalgesic activity Swiss albino mouse […] assessed as licking latency time at 30 mg/kg, po after 45 mins by hot plate test (reference value: 16.9 +/- 0.8 secs). Type of data set: functional. An outline of the steps: as §2
Data set [6] concerns Mus musculus. In words: Antihyperalgesic activity against streptozotocin-induced hyperalgesia in Swiss albino mouse […] assessed as licking latency time at 30 mg/kg, po after 30 mins by hot plate test (reference value: 9.3 +/- 0.7 secs). Type of data set: functional.
Data set [7] concerns Mus musculus. Put plainly: Antihyperalgesic activity Swiss albino mouse […] assessed as licking latency time at 30 mg/kg, po after 30 mins by hot plate test (reference value: 16.9 +/- 0.8 secs). Type of data set: functional. The method, boiled down: as §2
Data set [8] concerns Mus musculus. Put plainly: Antihyperalgesic activity against streptozotocin-induced hyperalgesia in Swiss albino mouse […] assessed as licking latency time at 30 mg/kg, po after 15 mins by hot plate test (reference value: 9.3 +/- 0.7 secs). It is filed as functional.
Data set [9] deals with Mus musculus. Put plainly: Antihyperalgesic activity Swiss albino mouse […] assessed as licking latency time at 30 mg/kg, po after 15 mins by hot plate test (reference value: 16.9 +/- 0.8 secs). It is filed as functional. An outline of the steps:
as §2

Data set [10] has as its system Mus musculus. In words: Anxiolytic-like activity in Swiss albino mouse at 30 mg/kg, po after 30 mins by light/dark box test. Type of data set: functional, organism-based. Further details: dose 30 mg/kg. An outline of the steps: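 Male Swiss mice tested in a two-compartment light/dark box. Transfers between compartments and time spent in the lit side recorded. Compound given po 30 min before testing, in 10 ml/kg; flumazenil given i.p. for antagonism; 8 mice per group.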

Data set [11] concerns Mus musculus. Put plainly: Analgesic activity in Swiss albino mouse abdominal constriction model assessed as decrease in number of acetic acid-induced writhing at 30 to 60 mg/kg, po after 30 mins. It is filed as functional, organism-based. As to conditions: Abdomen. The method, boiled down: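 Male Swiss albino mice (23–30 g). Compounds given po in 1% CMC vehicle 30 min before the test. Acetic acid 0.6% injected i.p. at 10 ml/kg. Stretching movements were counted for 10 min, starting 5 min after the acetic acid injection. 8–15 mice per group.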
On the technique in general: In writhing tests, fewer writhes than in controls are read as antinociception.

The subject of data set [12] is Mus musculus. In words: Anticonvulsant activity in Swiss albino mouse […] assessed as protection against intraperitoneally administered pentylenetetrazol-induced seizures at 30 mg/kg, po after 30 mins. Type of data set: functional. The method, boiled down: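 Male Swiss albino mice. Compounds given po and PTZ 90 mg/kg injected 30 min later; PTZ was dissolved in 0.9% NaCl saline. Clonic generalized convulsions were recorded over 30 min. Each value is the mean of 10 mice. The methods give the PTZ route as s.c. and the table footnote gives it as ip.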

The subject of data set [13] is Rattus norvegicus. In words: Antinociceptive activity in Sprague-Dawley rat mononeuropathy pain model assessed as increase in injured paw pressure at 30 mg/kg, po after 45 mins by paw pressure test relative to non-treated control. It is filed as functional. The method, boiled down:
(§3)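 Chronic constriction injury: loose ligatures placed on the common sciatic nerve under chloral hydrate; contralateral sham dissection. Tested 14 days after surgery. Paw pressure applied at 32 g/s; threshold taken as the force causing the first struggle; cut-off 250 g; pretest outliers (<40 g or >75 g) excluded. Oral dosing in 10 ml/kg; read at 15, 30 and 45 min; compared with a CMC-treated group.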

The subject of data set [14] is Rattus norvegicus. Put plainly: Antinociceptive activity in Sprague-Dawley rat mononeuropathy pain model assessed as increase in injured paw pressure at 30 mg/kg, po after 30 mins by paw pressure test relative to non-treated control. It is filed as functional. The method, boiled down:
as §3

Data set [15] concerns Rattus norvegicus. Put plainly: Antinociceptive activity in Sprague-Dawley rat mononeuropathy pain model assessed as increase in injured paw pressure at 30 mg/kg, po after 15 mins by paw pressure test relative to non-treated control. It is filed as functional. An outline of the steps: as §3
Data set [16] deals with Rattus norvegicus. Put plainly: Antinociceptive activity in Sprague-Dawley rat mononeuropathy pain model assessed as increase in injured paw pressure at 10 mg/kg, po after 45 mins by paw pressure test relative to non-treated control. Type of data set: functional. An outline of the steps: as §3
Data set [17] deals with Rattus norvegicus. In words: Antinociceptive activity in Sprague-Dawley rat mononeuropathy pain model assessed as increase in injured paw pressure at 10 mg/kg, po after 30 mins by paw pressure test relative to non-treated control. Type of data set: functional. An outline of the steps: as §3
The test system of data set [18] is Rattus norvegicus. Put plainly: Antinociceptive activity in Sprague-Dawley rat mononeuropathy pain model assessed as increase in injured paw pressure at 10 mg/kg, po after 15 mins by paw pressure test relative to non-treated control. Type of data set: functional. An outline of the steps: as §3
For data set [19], the system named is Rattus norvegicus. In words: Toxicity in Sprague-Dawley rat mononeuropathy pain model assessed as effect on contralateral paw pressure at 30 mg/kg, po after 45 mins by paw pressure test. Type of data set: organism-based. Further details: dose 30 mg/kg, route oral. As to conditions: in vivo, 0.75 h. An outline of the steps:
(§4)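 Same sciatic-ligation rat model, 14 days after surgery. Threshold measured on the non-operated contralateral hind paw by analgesimeter at 32 g/s; first-struggle endpoint; 250 g cut-off; pretest rats outside 40–75 g rejected. Compound given po in 10 ml/kg; readings at 15, 30 and 45 min.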

The subject of data set [20] is Rattus norvegicus. In words: Toxicity in Sprague-Dawley rat mononeuropathy pain model assessed as effect on contralateral paw pressure at 30 mg/kg, po after 30 mins by paw pressure test. It is filed as organism-based. Details: dose 30 mg/kg, route oral. As to conditions: in vivo, 0.5 h. An outline of the steps: as §4
The subject of data set [21] is Rattus norvegicus. Put plainly: Toxicity in Sprague-Dawley rat mononeuropathy pain model assessed as effect on contralateral paw pressure at 30 mg/kg, po after 15 mins by paw pressure test. Type of data set: organism-based. Details: dose 30 mg/kg, route oral. As to conditions: in vivo, 0.25 h. An outline of the steps: as §4
Data set [22] concerns Rattus norvegicus. In words: Toxicity in Sprague-Dawley rat mononeuropathy pain model assessed as effect on contralateral paw pressure at 10 mg/kg, po after 45 mins by paw pressure test. Details: dose 10 mg/kg, route oral. As to conditions: in vivo, 0.75 h. Type of data set: organism-based. An outline of the steps: as §4
Data set [23] concerns Rattus norvegicus. In words: Toxicity in Sprague-Dawley rat mononeuropathy pain model assessed as effect on contralateral paw pressure at 10 mg/kg, po after 30 mins by paw pressure test. Type of data set: organism-based. Details: dose 10 mg/kg, route oral. As to conditions: in vivo, 0.5 h. An outline of the steps: as §4
Data set [24] relates to Rattus norvegicus. In words: Toxicity in Sprague-Dawley rat mononeuropathy pain model assessed as effect on contralateral paw pressure at 10 mg/kg, po after 15 mins by paw pressure test. To be noted: in vivo, 0.25 h. Details: dose 10 mg/kg, route oral. Type of data set: organism-based. An outline of the steps: as §4

For `[O-][n+]1nc2c(I)cnn2c2cc(NCCc3ccccc3)ccc21`, the inhibition in the data set listed under Bos taurus was > 80%. The compound also showed a pKi in data set [1] of 7.83.

In the case of `COc1ccccc1CNc1ccc2c(c1)n1ncc(C)c1n[n+]2[O-]`, the inhibition in the data set listed under Bos taurus is > 80%. Further, the pKi in data set [1] was 9.11.

`Cc1cnn2c1n[n+]([O-])c1ccc(OCC(C)c3ccccc3)cc12` (racemic): the inhibition in the data set filed under Bos taurus is > 80%. The pKi in [1] is 6.44.

As for `Cc1cnn2c1n[n+]([O-])c1ccc(Cl)cc12`, in the data set filed under Bos taurus, the inhibition is > 80%. The same compound showed a negative-log Ki (pKi) in data set [1] of 6.40.

Turning to `COc1ccccc1CNc1ccc2c(c1)n1ncc(I)c1n[n+]2[O-]`, the inhibition in the data set listed under Bos taurus was > 80%. The compound further gave a pKi in [1] of 9.86.

Regarding `Ic1cnn2c1nnc1ccc(NCc3ccccc3)cc12`, the inhibition in the data set filed under Bos taurus was > 80%. This compound also had a pKi in data set [1] of 9.15.

On to `COc1ccccc1COc1ccc2c(c1)n1ncc(C)c1n[n+]2[O-]`, for which the inhibition in the data set filed under Bos taurus is > 80%. The compound also showed a pKi in [1] of 8.52.

As for `CC(COc1ccc2c(c1)n1ncc(I)c1n[n+]2[O-])c1ccccc1` (racemic), the inhibition in the data set listed under Bos taurus was > 80%. In addition, the Time with Mus musculus [2] was determined as 18.1 s; in the data set on Mus musculus [3], 18.2 s; with Mus musculus [4] it was 17.8 s; with Mus musculus [5], 17.7 s; with Mus musculus [6] it was 17.5 s; in the data set with Mus musculus [7] it was 16.8 s. In addition, the Time was 16.4 s with Mus musculus [8] and 17.2 s in the data set on Mus musculus [9]. In addition, the outcome with Mus musculus [10] was Active. For the same compound, the result in the data set on Mus musculus [11] was inactive. Moreover, the Activity in the data set on Mus musculus [12] stood at 0%; with Rattus norvegicus [13] it was 39 g; in the data set with Rattus norvegicus [14] it was 40.8 g; in the data set with Rattus norvegicus [15], 43.4 g; with Rattus norvegicus [16], 37.2 g; in the data set on Rattus norvegicus [17], 43.5 g. For the same compound, the Activity in the data set with Rattus norvegicus [18] turned out to be 42.5 g; in the data set with Rattus norvegicus [19] it was 59.2 g; in the data set on Rattus norvegicus [20], 61.7 g; in the data set with Rattus norvegicus [21] it was 58.8 g; in the data set with Rattus norvegicus [22] it was 57.9 g; in the data set with Rattus norvegicus [23], 63.5 g. Moreover, the Activity in the data set on Rattus norvegicus [24] came out at 59.8 g.

Values taken from ChEMBL document CHEMBL2176871, “Development of ligands at γ-aminobutyrric acid type A (GABAA) receptor subtype as new agents for pain relief” (Bioorg Med Chem, 2011).
